Publication PMC4981430 (Neuropharmacology, 2016)
Like-named read-outs stand apart in the source and are kept apart here.

What was measured:
[1] = system: recombinant α2β3γ2 GABAARs; conditions: cited from earlier work; for Potentiation of recombinant α2β3γ2 GABAARs, relative to chlordiazepoxide: % of that of chlordiazepoxide, ref Atack et al.
α2β3γ2 GABAARs [2] = target: T1, α2β3γ2 GABAARs (Rattus norvegicus, UniProt P18508+P23576); test: Whole-cell patch-clamp, potentiation of GABA; assay type: cell-based; conditions: for Emax: HEK293, read-out: Electrophysiology Emax (potentiation)
[3] = system: α1β2γ2, α2β3γ2, α3β3γ2 and α5β2γ2 GABAARs; test: Whole-cell patch-clamp in HEK293 cells, statements across the GABAAR subtypes; assay type: cell-based, rat; conditions: up to 3 μM for DZP, and 20 μM for CBZ and NDMC
α5β2γ2 GABAARs = α5β2γ2 GABAARs (Rattus norvegicus, UniProt P18508+P19969); test: Whole-cell patch-clamp, potentiation of GABA; assay type: cell-based; conditions: for Emax: HEK293, read-out: Electrophysiology Emax (potentiation)
α1β2γ2 GABAARs [4] = target: T2, α1β2γ2 GABAARs (Rattus norvegicus, UniProt P18508+P62813); test: [3H]flunitrazepam binding to membranes of transfected HEK293 cells, α1β2γ2
α1β2γ2 GABAARs [5] = target: T2, α1β2γ2 GABAARs; test: Whole-cell patch-clamp, potentiation of GABA; assay type: cell-based; conditions: for Emax: HEK293, read-out: Electrophysiology Emax (potentiation)
α2β3γ2 GABAARs [6] = target: T1, α2β3γ2 GABAARs; test: [3H]flunitrazepam binding to membranes of transfected HEK293 cells, α2β3γ2
α3β3γ2 GABAARs = α3β3γ2 GABAARs (Rattus norvegicus, UniProt P18508+P20236); test: Whole-cell patch-clamp, potentiation of GABA; assay type: cell-based
human GABAARs = human GABAARs in Xenopus laevis oocytes; ref Hammer et al., 2015; cited from earlier work
[7] = system: CCI model of neuropathic pain, mechanical hyperalgesia; test: Mechanical hyperalgesia; assay type: in vivo, mouse; conditions: GABAAR α1(H→R) point-mutated mice, von-Frey filament stimulation, p.o.
Method in brief: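 Left sciatic nerve constricted proximal to the trifurcation with three loose 5-0 silk ligatures. Mice 7–10 weeks old, both sexes, wild-type or α1(H→R) point-mutated, tested blinded 7–14 days later. Dosing p.o. as a suspension in 0.9% saline/1% Tween80. Paw withdrawal threshold measured with electronic von Frey filament #7, 3–4 readings per time point. Expressed as %MPE using pre-CCI and pre-drug thresholds.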

[8] = system: locomotor activity of mice; test: Locomotor activity in the open field test; assay type: in vivo, mouse

T1 sequence (P23576 29-451): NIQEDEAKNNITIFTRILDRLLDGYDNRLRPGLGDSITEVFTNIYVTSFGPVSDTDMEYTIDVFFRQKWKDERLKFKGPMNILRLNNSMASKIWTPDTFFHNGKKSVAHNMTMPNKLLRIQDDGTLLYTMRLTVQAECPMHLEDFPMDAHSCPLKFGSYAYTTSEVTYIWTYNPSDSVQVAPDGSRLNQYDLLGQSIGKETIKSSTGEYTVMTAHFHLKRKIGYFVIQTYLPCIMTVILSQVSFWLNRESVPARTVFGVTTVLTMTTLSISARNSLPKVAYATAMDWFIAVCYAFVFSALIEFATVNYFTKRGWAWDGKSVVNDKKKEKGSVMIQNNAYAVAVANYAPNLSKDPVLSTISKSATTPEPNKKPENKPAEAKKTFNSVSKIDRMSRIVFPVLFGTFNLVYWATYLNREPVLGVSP
T1 sequence (P63079 26-473 partner): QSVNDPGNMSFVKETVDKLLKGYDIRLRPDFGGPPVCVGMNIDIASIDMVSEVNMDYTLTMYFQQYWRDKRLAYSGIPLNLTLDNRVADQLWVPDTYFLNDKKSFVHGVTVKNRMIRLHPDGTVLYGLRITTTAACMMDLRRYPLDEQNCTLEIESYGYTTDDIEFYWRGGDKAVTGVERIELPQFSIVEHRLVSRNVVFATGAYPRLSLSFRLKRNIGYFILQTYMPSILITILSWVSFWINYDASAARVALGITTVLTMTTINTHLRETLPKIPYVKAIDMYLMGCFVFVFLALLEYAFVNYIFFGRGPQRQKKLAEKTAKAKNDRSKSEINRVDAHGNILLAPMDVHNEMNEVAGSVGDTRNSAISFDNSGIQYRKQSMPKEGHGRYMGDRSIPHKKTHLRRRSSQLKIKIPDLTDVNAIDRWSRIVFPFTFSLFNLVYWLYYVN
T1 sequence (P18508 39-466): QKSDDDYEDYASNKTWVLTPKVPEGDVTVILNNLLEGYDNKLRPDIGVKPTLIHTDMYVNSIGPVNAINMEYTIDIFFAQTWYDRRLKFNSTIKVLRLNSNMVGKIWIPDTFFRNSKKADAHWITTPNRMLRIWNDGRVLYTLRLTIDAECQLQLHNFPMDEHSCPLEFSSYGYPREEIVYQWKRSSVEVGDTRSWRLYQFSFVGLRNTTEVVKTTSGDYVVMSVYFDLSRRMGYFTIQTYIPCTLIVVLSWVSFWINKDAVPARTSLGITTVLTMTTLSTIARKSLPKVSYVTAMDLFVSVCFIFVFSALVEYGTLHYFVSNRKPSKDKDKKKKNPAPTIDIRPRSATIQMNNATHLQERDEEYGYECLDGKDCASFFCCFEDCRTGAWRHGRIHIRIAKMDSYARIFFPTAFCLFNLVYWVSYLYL
Chain of α5β2γ2 GABAARs (P19969 32-464 limits assumed): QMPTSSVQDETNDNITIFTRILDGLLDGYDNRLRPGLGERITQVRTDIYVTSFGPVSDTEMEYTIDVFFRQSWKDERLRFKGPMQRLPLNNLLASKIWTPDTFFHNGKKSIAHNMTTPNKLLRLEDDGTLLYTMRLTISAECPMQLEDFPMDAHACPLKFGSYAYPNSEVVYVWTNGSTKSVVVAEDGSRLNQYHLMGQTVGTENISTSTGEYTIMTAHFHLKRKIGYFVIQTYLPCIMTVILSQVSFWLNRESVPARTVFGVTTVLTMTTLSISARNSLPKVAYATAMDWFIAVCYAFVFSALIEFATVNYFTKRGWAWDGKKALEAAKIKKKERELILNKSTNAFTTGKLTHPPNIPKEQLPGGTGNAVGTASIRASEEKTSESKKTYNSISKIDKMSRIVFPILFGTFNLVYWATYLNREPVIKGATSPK
Chain of α5β2γ2 GABAARs (P63138 25-474 partner limits assumed): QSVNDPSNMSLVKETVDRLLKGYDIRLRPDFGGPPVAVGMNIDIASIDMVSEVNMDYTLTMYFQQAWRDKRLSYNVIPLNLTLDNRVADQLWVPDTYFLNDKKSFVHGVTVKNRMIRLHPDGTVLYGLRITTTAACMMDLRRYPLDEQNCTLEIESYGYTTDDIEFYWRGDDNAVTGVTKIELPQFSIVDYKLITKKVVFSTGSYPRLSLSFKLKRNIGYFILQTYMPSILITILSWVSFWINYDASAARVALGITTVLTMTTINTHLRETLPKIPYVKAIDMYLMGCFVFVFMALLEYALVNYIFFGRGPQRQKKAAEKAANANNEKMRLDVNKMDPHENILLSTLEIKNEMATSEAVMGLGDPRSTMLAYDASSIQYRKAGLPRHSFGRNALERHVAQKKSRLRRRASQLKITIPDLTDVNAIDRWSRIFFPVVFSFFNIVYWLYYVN
Chain of α5β2γ2 GABAARs (P18508 39-466): as the sequence (P18508 39-466) above
T2 sequence (P62813 28-455): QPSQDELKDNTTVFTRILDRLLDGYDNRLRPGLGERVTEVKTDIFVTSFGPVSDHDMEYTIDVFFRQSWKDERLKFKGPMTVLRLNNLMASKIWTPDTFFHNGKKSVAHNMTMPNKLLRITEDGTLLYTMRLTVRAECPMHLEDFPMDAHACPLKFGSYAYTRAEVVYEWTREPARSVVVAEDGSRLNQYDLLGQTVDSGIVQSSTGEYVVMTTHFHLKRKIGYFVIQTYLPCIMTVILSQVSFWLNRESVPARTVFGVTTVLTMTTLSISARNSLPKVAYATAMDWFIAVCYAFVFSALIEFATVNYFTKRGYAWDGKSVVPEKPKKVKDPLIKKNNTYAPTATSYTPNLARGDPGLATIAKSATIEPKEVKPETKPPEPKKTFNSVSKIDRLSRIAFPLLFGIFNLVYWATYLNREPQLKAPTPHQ
T2 sequence (P63138 25-474 partner limits assumed): as the sequence (P63138 25-474 partner limits assumed) above
T2 sequence (P18508 39-466): as the sequence (P18508 39-466) above
Chain of α3β3γ2 GABAARs (P20236 29-493): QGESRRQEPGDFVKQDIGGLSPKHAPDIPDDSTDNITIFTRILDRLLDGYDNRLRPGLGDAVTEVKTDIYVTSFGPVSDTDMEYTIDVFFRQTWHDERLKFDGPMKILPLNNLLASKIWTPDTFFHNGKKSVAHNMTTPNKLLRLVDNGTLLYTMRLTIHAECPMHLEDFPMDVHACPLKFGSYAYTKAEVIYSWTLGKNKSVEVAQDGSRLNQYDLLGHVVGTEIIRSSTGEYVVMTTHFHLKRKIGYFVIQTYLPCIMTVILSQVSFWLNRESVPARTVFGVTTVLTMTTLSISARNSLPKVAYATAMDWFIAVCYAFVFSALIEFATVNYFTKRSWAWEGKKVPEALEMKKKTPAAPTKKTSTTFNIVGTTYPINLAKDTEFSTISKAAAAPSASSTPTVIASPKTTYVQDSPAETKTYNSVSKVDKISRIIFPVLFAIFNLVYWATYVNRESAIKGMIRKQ
Chain of α3β3γ2 GABAARs (P63079 26-473 partner): as the sequence (P63079 26-473 partner) above
Chain of α3β3γ2 GABAARs (P18508 39-466): as the sequence (P18508 39-466) above

CCn1ncnc1COc1nn2c(-c3ccccc3F)nnc2cc1C(C)(C)C [TPA023, 7-(1,1-Dimethylethyl)-6-(2-ethyl-2H-1,2,4-triazol-3-ylmethoxy)-3-(2-fluor ophenyl)-1,2,4-triazolo[4,3-b]pyridazine]
Potentiation of recombinant α2β3γ2 GABAARs, relative to chlordiazepoxide [1]; 2006: 11%

Cn1ncnc1COc1nn2c(-c3cc(F)ccc3F)nnc2cc1C(C)(C)C [L-838,417]
Potentiation of recombinant α2β3γ2 GABAARs ([1]; ref McKernan et al., 2000): about 40%

CC(C)(O)c1cnn2c(-c3ccc(F)c(-c4c(F)cccc4C#N)c3)cnc2n1 [TPA023B]
Potentiation of recombinant α2β3γ2 GABAARs, relative to chlordiazepoxide [1]; 2011: 38%

CN1C(=O)CC(=O)N(c2ccccc2)c2cc(Cl)ccc21 [CBZ, clobazam]
EC50 (α2β3γ2 GABAARs [2]): 390 ± 190 nM | Emax (α2β3γ2 GABAARs [2]): 134 ± 16% | α2/α1 selectivity (α2β3γ2 GABAARs [2]; determined as Emax(α2)/Emax(α1)): 0.78 ± 0.12 | Direct activation of GABAAR currents [3]: did not directly activate GABAAR currents | EC50 (α5β2γ2 GABAARs): 500 ± 120 nM | Emax (α5β2γ2 GABAARs): 157 ± 11% | IC50 (α1β2γ2 GABAARs [4]): 430 ± 130 nM | EC50 (α1β2γ2 GABAARs [5]): 610 ± 200 nM | Emax (α1β2γ2 GABAARs [5]): 171 ± 17% | IC50 (α2β3γ2 GABAARs [6]): 390 ± 80 nM | EC50 (α3β3γ2 GABAARs): 1100 ± 320 nM | α2/α1 selectivity ratio (human GABAARs): 1.02 ± 0.05

CN1C(=O)CN=C(c2ccccc2)c2cc(Cl)ccc21 [DZP, diazepam]
Emax (α2β3γ2 GABAARs [2]): 123 ± 11% | Direct activation of GABAAR currents [3]: did not directly activate GABAAR currents | Emax (α5β2γ2 GABAARs): 100 ± 6.4% | ED50 antihyperalgesia [7]: 3.4 ± 1.3 mg/kg | Emax (α1β2γ2 GABAARs [5]): 141 ± 17% | Dose at which reduction in locomotor activity reached statistical significance ([8]; 129X1/SvJ mice, p.o., 72-120 min): ≥ 10 mg/kg | Effect on locomotor activity ([8]; C57BL/6J mice, 3, 10 and 30 mg kg−1 p.o., 72-120 min): dose-dependent reduction in locomotor activity | Dose at which reduction in locomotor activity reached statistical significance ([8]; C57BL/6J mice, p.o., 72-120 min): 1 mg/kg | Effect on locomotor activity in HRRR mice ([8]; HRRR triple point-mutated mice (only α1GABAARs BDZ-sensitive), 3–10 mg kg−1 p.o.): completely suppressed | Effect on locomotor activity in RHRR mice ([8]; RHRR triple point-mutated mice (only α2GABAARs BDZ-sensitive), p.o.): increased locomotion | Dose reducing locomotor activity in RRRR mice ([8]; quadruple point-mutated RRRR mice, p.o.): ≥ 30 mg/kg | ED50 sedation ([8]; triple (H→R) point-mutated mice, only α1GABAARs BDZ-sensitive, p.o.): 0.59 ± 0.08 mg/kg | Electrophysiology Emax (potentiation) (α3β3γ2 GABAARs; α3β3γ2, GABA at EC10, mean ± SD): 227 ± 15%
